# TAAR1 agonist – human TAAR1 agonism | Q96RJ0 | CHO RD-HGA16 TAAR1, Fluo-8 calcium fluorescence; vehicle wells 0%, saturating PEA agonist 100% | activation, % at 3 µM | actives 0.99% (n = 360,000) | AID 624467;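 active = activation above the mean activation of all test compounds in the run plus 3 SD, cut at about 38% in these data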
#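 Assay system: CHO-derived RD-HGA16 cells with stable Gα16 and human TAAR1; timing: 17-24 h seeding, 75 min 37 °C dye, 30 min RT; read-out: % activation from peak over basal fluorescence ratio, DMSO-to-PEA scaled; measured by: kinetic Fluo-8 calcium fluorescence; benchmarks: low control DMSO, high control PEA (EC100); doses: 3 µM single concentration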
# V1R ag counter – V1a receptor agonism, counter-screen for OXTR agonists | CHO-V1R cells, Fluo-8 calcium fluorescence, agonist mode; 0% DMSO, 100% 3 nM vasopressin | actives 0.25% (n = 320,000) | P37288 | activation, % at 3 µM;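 active = activation above the mean activation of all tested compounds plus 3 SD, per screening run, cut at about 20% in these data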;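 also: signal is peak over basal fluorescence ratio across a 100 second FLIPR read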
# Target sequence (P37288 whole entry, looked up): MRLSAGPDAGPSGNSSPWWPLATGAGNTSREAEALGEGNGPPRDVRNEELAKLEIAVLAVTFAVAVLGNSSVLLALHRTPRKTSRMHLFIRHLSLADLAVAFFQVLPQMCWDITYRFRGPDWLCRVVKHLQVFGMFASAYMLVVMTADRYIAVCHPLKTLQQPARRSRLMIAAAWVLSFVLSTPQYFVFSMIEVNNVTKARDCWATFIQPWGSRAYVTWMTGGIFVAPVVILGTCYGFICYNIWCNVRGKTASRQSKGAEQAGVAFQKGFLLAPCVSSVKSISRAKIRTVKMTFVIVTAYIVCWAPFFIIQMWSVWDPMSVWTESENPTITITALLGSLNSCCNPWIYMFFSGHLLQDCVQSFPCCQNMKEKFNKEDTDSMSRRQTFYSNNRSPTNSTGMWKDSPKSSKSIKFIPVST
# OXTR agonist – activates the human oxytocin receptor; P30559; CHO-OTR cells, Fluo-8 calcium fluorescence; normalized: DMSO 0%, oxytocin 100%; activation, % at 3 µM; actives 0.32% (n = 320,000); AID 2435;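 active = activation above the mean of all tested compounds plus 3 SD, cutoff set per screening run, cut at about 20% in these data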;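 also: peak over basal fluorescence ratio from a 100 s FLIPR kinetic read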
# TAAR1 antagonist – human TAAR1 antagonism; inhibition, % at 3 µM; CHO RD-HGA16 TAAR1, Fluo-8 calcium fluorescence, antagonist; Q96RJ0; actives 1.5% (n = 360,000);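 active = inhibition above a per-plate cutoff, the mean inhibition of test compounds on that plate plus 3 SD, cut at about 49% in these data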;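 also: 0% = DMSO plus EC80 beta-PEA response and 100% = DMSO alone without agonist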
#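 test system = CHO RD-HGA16 cells bearing hTAAR1 | replication = singlicate | controls = DMSO-only wells and EC80 β-PEA-stimulated wells | reagent = EC80 β-phenethylamine stimulus | read-out basis = percent inhibition of PEA-evoked calcium signal, max/basal emission ratio | schedule = seeding 17-24 h prior, 75-min 37 °C, 30-min RT dye loading | signal = kinetic Fluo-8 calcium fluorescence measurement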
# OXTR potentiate – potentiates the human oxytocin receptor response; P30559; activation, % at 3 µM; CHO-OTR cells, Fluo-8 calcium fluorescence, potentiator mode; 0% = oxytocin EC15, 100% = EC100; AID 2445; actives 0.061% (n = 320,000);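 active = activation above that plate's cutoff, the mean activation of tested compounds plus 3 SD, cut at about 6.6% in these data, passing the limit was not always enough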;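 also: 100% uses oxytocin at 75 nM as the full agonist control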
#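 Assay system: CHO-OTR cells, human receptor / Also added: oxytocin at about EC15, sub-maximal agonist stimulus / Dosing: single dose, 3.0 µM nominal final compound concentration / Incubation: 6 min pre-incubation, 100 s read / Technique: Fluo-8 calcium dye fluorescence / Read-out: % activation vs EC15 and EC100 oxytocin / Benchmarks: EC15 oxytocin low, 75 nM oxytocin high / Replicates: singlicate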
# nonsel antag count – counter-screen for TAAR1 antagonists: nonselective antagonists | shares compounds with TAAR1 antagonist | counterscreen cell line, calcium fluorescence, antagonist mode | inhibition, % at 3 µM | actives 77% (n = 2,400); in the data active = inhibition above about 22%;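 also: CHO-Ga16 host cells stimulated with ATP at an EC80 level; 0% = agonist EC80 plus vehicle and 100% = vehicle without agonist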
# TAAR1 antag conf – human TAAR1 antagonism, confirmed; shares compounds with TAAR1 antagonist; TAAR1-expressing cells, fluorescence antagonist read-out; inhibition, % at 3 µM; actives 40% (n = 2,400); in the data active = inhibition above about 49%;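 also: CHO-Ga16 host cells challenged with agonist PEA near its EC80; 0% = agonist at EC80 plus vehicle and 100% = vehicle with no agonist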
# Ga16 ag counter – counter-screen for TAAR1 antagonists: nonselective Ga16 agonists; activation, % at 3 µM; Ga16-expressing cells, calcium fluorescence, agonist counterscreen; shares compounds with TAAR1 antagonist; actives 18% (n = 2,400); in the data active = activation above about 12%;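 also: 0% = vehicle wells and 100% = saturating stimulus response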
# TAAR1 ag count – counter-screen for human TAAR1 antagonists: TAAR1 agonists; shares compounds with TAAR1 antagonist; AID 651955; actives 2% (n = 2,400); activation, % at 3 µM; hTAAR1 cell line, fluorescence activation, agonist mode; in the data active = activation above about 37%;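 also: CHO cells stably expressing TAAR1 with calcium dye readout; 0% = DMSO vehicle and 100% = full agonist response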
# * marks the source's active call; other numbers are inactive results; x = not tested or not shown. Sampled rows, rich in hits. Any-hit rate of the full collection: about 2.3%.
SMILES,TAAR1 agonist,V1R ag counter,OXTR agonist,TAAR1 antagonist,OXTR potentiate,nonsel antag count,TAAR1 antag conf,Ga16 ag counter,TAAR1 ag count
Cc1ccc(OCC(=O)Nc2cccc(-c3nnc(-c4ccccc4)o3)c2)c(C)c1,15,0,1,66*,-3,41*,64*,7,5
O=C(COc1ccc(Cl)cc1)Nc1ccc2c(c1)CCC2,-2,0,-2,10,-8,x,x,x,x
CC1C(=O)N(Cc2cn(CCC3OCCO3)nn2)CCS(=O)(=O)N1Cc1ccc(-c2ccc(Cl)c(Cl)c2)cc1 (centres undefined),20,x,x,75*,x,38*,41,15*,9
COc1ccc(NC(=O)Nc2nccs2)cc1,21,1,2,12,-1,x,x,x,x
O=C(Cn1nnc(-c2ccccc2F)n1)Nc1ccc2c(c1)OCO2,5,1,1,-6,1,x,x,x,x
CC1CN(C(=O)CCC(=O)NCCCN2C(C)CCCC2C)c2ccccc2O1 (centres undefined),1,0,-1,-5,-2,x,x,x,x
O=C(CCCCCn1c(=O)[nH]c2ccccc2c1=O)NC1CCCC1,0,x,x,-3,x,x,x,x,x
O=C(O)CCCC(=O)Nc1nc(-c2ccccc2)cs1,12,0,0,4,-10,x,x,x,x
Nc1c(C(=O)OCC2CCCO2)c2nc3ccccc3nc2n1-c1ccc2c(c1)OCCO2 (centres undefined),8,1,1,52*,-13,30*,39,7,8
CN(CC(=O)Nc1ccccc1Br)C(=O)c1n[nH]c2ccccc12,5,x,x,4,x,x,x,x,x
CCc1ccc(OCCNC(=O)c2ccccc2SCc2ccccc2)cc1,8,1,2,61*,-9,25*,40,4,2
CC(=O)Nc1ccc(C(=O)N/N=C/c2ccccc2OC(=O)c2ccc(Cl)cc2)cc1,10,0,1,52*,-12,35*,42,8,10
O=C(O)c1cccc(N2C(=O)c3cccc4c(Cl)ccc(c34)C2=O)c1,0,0,1,2,-13,x,x,x,x
Cc1cn([C@H](C(=O)NCCCCCCCCCCC(=O)N2CCN(C(=O)OC(C)(C)C)CC2)[C@@H](C)O)nn1,21,4,3,63*,0,24*,34,11,9
Clc1ccc(-c2nnc(SCc3nc(-c4ccccc4)no3)o2)cc1,0,2,-1,-10,-8,x,x,x,x
c1ccc(CCNc2nc(-c3ccncc3)nc3ccccc23)cc1,2,-1,-3,67*,-9,27*,41,8,4
Cc1cnc(NC(=O)c2cncc(Br)c2)s1,2,1,1,-7,-4,x,x,x,x
O=C(NCc1cccs1)c1cc(-c2ccccc2)nc2ccccc12,7,-1,0,58*,-5,23*,40,7,6
O=C(N/N=C/c1cccc(O)c1)c1ccc(COc2ccccc2Br)cc1,0,0,0,91*,-10,27*,78*,4,5
Fc1ccccc1COc1ccc(Br)cc1CNCc1ccncc1,13,2,1,75*,-8,40*,62*,12*,17
COc1ccccc1NS(=O)(=O)c1cc([N+](=O)[O-])ccc1N/N=C/c1c(C)[nH]c2ccccc12,33,15,17,58*,-9,47*,46,16*,9
COc1cccc(-c2nn(-c3ccc(C)cc3)cc2C(=O)N(C)CC(=O)Nc2cccc(F)c2)c1,4,2,0,61*,-9,29*,33,4,6
COc1cccc(NC(=O)Nc2ccc(C(C)(C)C)cc2)c1,13,x,x,87*,x,51*,76*,14*,13
COc1ccc(C2=NO[C@@H]3C(=O)N(c4ccc5c(c4)OCCO5)C(=O)[C@H]23)cc1OC,14,4,6,1,-1,x,x,x,x
Cc1sc2ncnc(N3CCC(C(=O)N(C)CC(=O)Nc4ccc(Cl)c(C(F)(F)F)c4)CC3)c2c1C,7,0,-1,39,-15,x,x,x,x
SMILES,TAAR1 agonist,V1R ag counter,OXTR agonist,TAAR1 antagonist,OXTR potentiate,nonsel antag count,TAAR1 antag conf,Ga16 ag counter,TAAR1 ag count
O=C(Nc1ccc(O)cc1)c1ccc2c(c1)C(=O)N(Cc1ccccc1)C2=O,28,8,9,63*,-5,22*,43,14*,23
Cc1ccc(CNc2nc(-c3cccnc3)nc3ccccc23)cc1,4,3,-1,28,-7,x,x,x,x
COc1ccc(-c2nc(SCC(=O)Nc3nccs3)c(-c3ccc(Cl)cc3)[nH]2)cc1,7,3,2,68*,-5,45*,59*,8,3
Cc1nnc(SCC(=O)Nc2ccccc2F)n1-c1ccc(F)cc1,-1,0,0,-5,-15,x,x,x,x
CCOc1ccc(-c2c(C)sc3nc[nH]c(=O)c23)cc1,14,1,0,76*,-2,26*,47,8,7
CCN(CC(=O)Nc1c(F)cccc1F)C(=O)c1cccc(-n2cccc2)c1,2,-1,-1,3,-2,x,x,x,x
CC(=O)c1c(COC(=O)c2ccncc2)nc2ccccc2[n+]1[O-],6,1,0,-20,-13,x,x,x,x
COc1ccc2cc(CN(CC3CCCO3)S(=O)(=O)c3ccccc3)c(=O)[nH]c2c1 (centres undefined),19,1,2,3,-4,x,x,x,x
COc1ccccc1NC(=O)Nc1nc(CC(=O)N2CCN(c3ccccc3OC)CC2)cs1,21,4,0,69*,-16,35*,54*,11,8
CC(=O)Nc1cccc(-c2cnc(NC(C)=O)cn2)c1,1,x,x,-13,x,x,x,x,x
CCOC(=O)CN1C(=O)S/C(=C/c2ccc(N3CCCCC3)o2)C1=O,29,4,10,29,-15,x,x,x,x

# Source: PubChem (The Scripps Research Institute Molecular Screening Center)
